# In the library only some 3.1% were active in any assay of this set; here they are far more common.
# CHO parental Ca = ATP-evoked calcium signal inhibitors, parental CHO, primary screen, counter-screen for OX1R antagonist project, cell-based, fluorescence, Fluo-8 calcium dye; 330,000 tested, 0.63% active; parental CHO-K1, ATP-induced calcium, Fluo-8 fluorescence; inhibition, % at 5.6 µM;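 active = inhibition above that plate's mean sample inhibition plus 3 SD, cut at about 26% in these data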;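 note: 0% = ATP-challenged DMSO wells and 100% = DMSO wells without ATP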
#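 Assay system – parental CHO cells · Reagent – ATP stimulus · Detection – intracellular calcium via Fluo-8 no-wash fluorescent dye · Evaluation – percent inhibition of ATP-evoked calcium rise, normalized to controls · Controls – ATP wells versus no-ATP DMSO wells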
# GalR3 antagonist = GalR3 antagonists in HEK293 cells, primary screen, cell-based, fluorescence readout. HEK293 GalR3-CNG cAMP membrane potential fluorescence; galR3 body fused to GalR1 C-terminus. AID 651719, 2012. Galanin receptor type 3 (Homo sapiens), O60755. 360,000 tested, 0.44% active. inhibition, % at 3 µM;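 active = inhibition above the screen-wide average plus 3 SD, cut at about 13% in these data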;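 note: forskolin and galanin both at EC90 stimulate the cells; cAMP rise reported by CNG channel membrane potential dye signal; 0% = forskolin plus galanin with DMSO and 100% = forskolin alone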
# Target sequence (O60755 1-299 limits assumed): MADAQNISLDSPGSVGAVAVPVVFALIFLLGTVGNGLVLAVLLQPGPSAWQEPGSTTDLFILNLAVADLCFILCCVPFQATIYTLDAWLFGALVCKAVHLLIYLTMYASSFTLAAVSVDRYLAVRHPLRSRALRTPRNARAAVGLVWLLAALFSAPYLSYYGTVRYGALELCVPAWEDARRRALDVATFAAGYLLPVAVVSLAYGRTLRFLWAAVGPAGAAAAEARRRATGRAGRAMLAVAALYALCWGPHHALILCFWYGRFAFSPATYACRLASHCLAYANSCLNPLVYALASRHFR
# GPR7 antagonist = GPR7 receptor antagonists, primary screen, cell-based, fluorescence, single concentration | Neuropeptides B/W receptor type 1 (Homo sapiens), P48145 | GPR7-expressing cells, fluorescence antagonist assay | inhibition, % at 4.4 µM | 290,000 tested, 1.1% active; in the data active = inhibition above about 16%, passing the limit was not always enough;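 note: cells stimulated with the agonist NPW; 0% = agonist with vehicle and 100% = vehicle without agonist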
# OX1R antag-1 = OX1R (HCRTR1) antagonists, primary screen, fluorescence, CHO/OX1R cells, Fluo-8 calcium, orexin A; Orexin/Hypocretin receptor type 1 (Homo sapiens), O43613; Fluo-8 calcium fluorescence; inhibition, % at 5 µM; 330,000 tested, 0.43% active;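 active = inhibition above its plate's threshold, mean inhibition of all tested compounds on the plate plus 3 SD, cut at about 37% in these data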;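 note: 0% = orexin A challenge wells and 100% = SB-334867-A antagonist wells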
# Target sequence (O43613 whole entry, looked up): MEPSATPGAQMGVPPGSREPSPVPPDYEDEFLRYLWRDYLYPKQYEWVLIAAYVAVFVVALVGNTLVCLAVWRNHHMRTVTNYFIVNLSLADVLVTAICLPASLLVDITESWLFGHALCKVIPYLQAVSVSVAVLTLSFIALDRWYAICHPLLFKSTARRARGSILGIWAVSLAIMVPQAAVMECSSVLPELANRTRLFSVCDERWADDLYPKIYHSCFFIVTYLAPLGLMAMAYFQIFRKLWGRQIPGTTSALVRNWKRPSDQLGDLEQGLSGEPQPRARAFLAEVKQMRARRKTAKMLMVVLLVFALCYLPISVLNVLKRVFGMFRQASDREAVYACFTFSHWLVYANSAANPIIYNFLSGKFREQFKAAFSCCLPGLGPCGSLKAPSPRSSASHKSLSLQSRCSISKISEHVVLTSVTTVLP
# OX1R antag-2 = antagonists of human orexin 1 receptor (OX1R); OX1R-expressing cells, FRET antagonist read-out; inhibition, % at 6.6 µM; 330,000 tested, 1.8% active; in the data active = inhibition mostly above about 38%, no sharp cut-off; inactive = mostly below about 40%;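 note: 0% = agonist challenge alone and 100% = reference antagonist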
# OX1R Fluo8 conf = OX1R (HCRTR1) antagonists, confirmation, fluorescence, CHO/OX1R cells, Fluo-8 calcium, orexin A. shares compounds with OX1R antag-1. orexin A calcium Fluo-8 fluorescence. inhibition, % at 5 µM. 1,100 tested, 38% active; in the data active = inhibition above about 29%;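 note: 0% = agonist challenge alone and 100% = reference antagonist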
# CHO Ca counter = ATP-evoked calcium inhibition in parental CHO, counter-screen for OX1R antagonist project, cell-based, fluorescence, CHO-K1, triplicate; shares compounds with OX1R antag-1; ATP-induced calcium, Fluo-8 fluorescence; AID 492965, 2010; inhibition, % at 5.6 µM; 1,100 tested, 9.3% active;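 active = inhibition above a per-plate limit, the mean inhibition of that plate's test compounds plus 3 SD, cut at about 25% in these data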;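 note: 0% = ATP challenge with DMSO and 100% = DMSO without ATP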
# OX1R HTRF conf = OX1R (HCRTR1) antagonists, confirmation, cell-based, HTRF | OX1R-expressing cells, HTRF antagonist assay | 1,800 tested, 49% active | shares compounds with OX1R antag-2 | inhibition, % at 6.6 µM; in the data active = inhibition above about 55%;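 note: CHO cells expressing OX1R stimulated with orexin A at about EC80; 0% = agonist challenge alone and 100% = reference antagonist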
# CHO-K1 HTRF cnt = signal inhibition in parental CHO-K1 cells, counter-screen for OX1R antagonist project, cell-based, HTRF | shares compounds with OX1R antag-2 | HTRF counterscreen | inhibition, % at 6.6 µM | 1,800 tested, 48% active; in the data active = inhibition above about 17%;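 note: 0% = agonist challenge with vehicle and 100% = vehicle alone without agonist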
# The depositor's hits bear a star; / = no result shown.
SMILES,CHO parental Ca,GalR3 antagonist,GPR7 antagonist,OX1R antag-1,OX1R antag-2,OX1R Fluo8 conf,CHO Ca counter,OX1R HTRF conf,CHO-K1 HTRF cnt
CCOC(=O)CC(=O)CSc1ncnc2c1oc1ccccc12,-21.9,-1.8,-14.0,33.1,-89.8,14.2,1.7,/,/
Cc1cc(C)cc(NC(=O)c2ccc(N3C(=O)C4CCCCC4C3=O)cc2)c1 (stereo unspecified),0.2,-1.6,-15.3,-9.6,-6.0,/,/,/,/
Cc1cccc(/C=N/NC(=O)c2cc3c(s2)-c2ccccc2CC3)c1,-14.8,1.0,-2.6,81.2*,87.2*,91.7*,-8.8,84.6*,0.2
COc1ccccc1CCC(=O)OCC(=O)c1c(N)n(CC(C)C)c(=O)n(C)c1=O,17.7,-3.8,/,24.1,49.1*,39.8*,21.4,20.0,1.7
O=C(C(=O)N1CCC(CNC(=O)c2ccccc2F)CC1)c1cc2ccccc2o1,/,-4.5,/,/,/,/,/,/,/
Cc1sc(NC(=O)Cn2[nH]c(=O)c3ccccc3c2=O)nc1-c1ccccc1,-9.8,0.0,-3.1,38.6*,74.4*,42.6*,-4.1,75.9*,-0.4
COc1cc(CN2CC(=O)N(c3cccc(Cl)c3C)C2=S)cc(OC)c1OC,-6.6,-10.2,0.0,13.3,27.5,/,/,/,/
CCc1cc(Cn2nc(-c3ccccc3)cc2C(=O)NCCOC)on1,-2.6,-4.6,/,-4.9,10.9,/,/,/,/
Cn1cnc([N+](=O)[O-])c1NC(C)(C)C,8.0,4.4,-5.2,-18.4,0.6,/,/,/,/
CN(CC(=O)Nc1nc2ccccc2s1)S(=O)(=O)c1ccc(Br)cc1,19.4,-4.3,-5.2,69.5*,48.2*,7.7,-0.2,26.4,7.0
COCCCNC(=O)CCC(=O)NNc1nc2ccccc2c2nc(-c3ccccc3)nn12,-25.5,2.1,2.3,33.4,95.3*,28.9*,-13.1,81.5*,-1.2
CCN(c1ccccc1)S(=O)(=O)c1ccc(Cl)c(NC(=O)COC(=O)C2CC2C)c1 (stereo unspecified),9.9,-4.2,-15.1,27.5,17.4,-5.1,-8.0,/,/
COC(=O)[C@]12C[C@H](CC(=O)NCCc3ccccc3OC)C(=O)N(CCC3=CCCCC3)C1=C[C@H](C(C)(C)C)O[C@@H]2C,/,1.4,/,/,/,/,/,/,/
Fc1cccc(-c2cc3nc(-c4ccccc4)cc(N4CCC5(CC4)OCCO5)n3n2)c1,-18.1,-0.7,-18.4,45.6*,72.0*,51.6*,-19.9,39.6,-10.6
CCOC(=O)c1cnc(SCc2nc(N)nc(Nc3ccccc3)n2)nc1N,-26.6,-6.0,-12.5,38.2,73.1*,34.7*,-23.7,48.5,6.0
O=C(Nc1cccc(-c2nc3ccccc3s2)c1)c1ccc2c(c1)OCO2,-18.9,3.2,-2.8,44.2*,86.7*,25.3,-6.3,94.1*,14.6
CCCC(=O)Nc1ccc(Sc2ccc([N+](=O)[O-])cc2)cc1,24.6,-2.6,17.6,38.4,49.3,9.3,9.7,/,/
O=[N+]([O-])c1ccc(O)c(/C=N/Nc2ccccc2Cl)c1,17.8,-3.2,-10.1,34.7,80.7*,37.1*,14.2,84.4*,11.4
COC(=O)c1cccc(-n2c(=O)n(Cc3ccccc3)c(=O)c3[nH]cnc32)c1C,-7.9,-8.4,-12.0,-18.6,-2.3,/,/,/,/
C=C(C)COc1ccc(-c2[nH]ncc2-c2ccccc2OC)c(O)c1,13.3,8.1,-1.8,34.6,12.2,-15.8,-2.7,/,/
COc1ccccc1N(CC(=O)NCCC1=CCCCC1)S(=O)(=O)c1ccccc1,-34.4,-6.7,2.8,62.8*,84.9*,45.1*,-20.2,86.9*,0.5
CCOC(=O)c1ccc(Nc2cnc3ccccc3n2)cc1,-7.4,0.6,-13.4,45.9*,62.5*,22.8,-5.4,50.3,-0.3
COc1ccc(-c2cc(-c3ccc(OC)c(OC)c3)n[nH]2)c(O)c1,19.1,-2.4,6.0,34.9,40.0,4.3,-10.5,/,/
CCCNC(=S)NC1CC2CCCC(C1)N2Cc1ccc(F)cc1 (stereo unspecified),-21.9,-7.5,-11.3,-29.7,6.0,/,/,/,/
CCn1c2ccccc2c2cc(NC(=O)c3cccc(OC)c3OC)ccc21,7.2,-0.4,-12.2,64.3*,86.6*,74.5*,-3.1,90.8*,13.9
SMILES,CHO parental Ca,GalR3 antagonist,GPR7 antagonist,OX1R antag-1,OX1R antag-2,OX1R Fluo8 conf,CHO Ca counter,OX1R HTRF conf,CHO-K1 HTRF cnt
O=C(Nc1nccs1)c1ccc(-c2ccc(F)c(Cl)c2)o1,-16.8,-5.7,-20.6,47.3*,97.4*,18.6,-15.3,71.8*,12.8
O=C(NCCCN1CCOCC1)c1ccc(/C=C2\Oc3ccccc3N(Cc3ccccc3F)C2=O)cc1,-30.2,-8.5,-10.7,-28.8,2.0,/,/,/,/
CC(C)(CSc1ncccn1)NS(=O)(=O)c1ccccc1,-1.2,-3.6,-3.1,-12.1,12.1,/,/,/,/
O=C(COC(=O)c1ccc2ncsc2c1)Nc1ccccc1Br,-23.4,-4.5,/,-18.8,0.3,/,/,/,/
O=C(COc1ccc(C(=O)NCc2cccnc2)cc1)Nc1cccc(C(F)(F)F)c1,15.6,-1.6,/,28.0,33.7,11.6,17.1,/,/
N#CCCN(C(=O)COC(=O)CCc1c[nH]c2ccccc12)c1ccccc1,1.3,-2.4,/,-10.0,25.7,/,/,/,/
COc1ccc(N2C(=O)c3n[nH]c(C)c3C2c2cccc(C(F)(F)F)c2)cc1 (stereo unspecified),/,-3.0,/,/,/,/,/,/,/
Nc1ccccc1SC1CC(=O)N(c2ccc3c(c2)OCCO3)C1=O (stereo unspecified),-17.9,0.8,-12.1,-17.0,6.8,/,/,/,/
Cn1c(O)c(/C=C2\C=NN=C2c2ccccc2)sc1=S,-21.2,0.7,8.9,40.7*,38.6*,8.5,-5.8,40.0,1.2
C=CCSC1=C(C#N)C(c2ccccc2Cl)C(C(=O)c2cccs2)C(O)(C(F)(F)F)N1 (stereo unspecified),-20.9,-1.8,-3.4,41.8*,103.6*,79.0*,-12.8,88.7*,7.5
COc1cc(/C=N/NC(=O)c2cccc([N+](=O)[O-])c2)cc(OC)c1O,-4.5,2.4,-1.0,-0.6,38.9,/,/,/,/
CCn1c(C)c(C)c2cc(C(=O)Nc3cccc(Cl)c3)ccc21,27.6,-0.9,-6.6,40.4,121.4*,-6.2,-11.3,85.1*,8.5
O=[N+]([O-])c1c(NCCCO)cc(N2CCN(Cc3ccc4c(c3)OCO4)CC2)c2nonc12,-13.4,-7.9,-0.8,-24.5,33.2,/,/,/,/
